In PMC11830134 (BioImpacts : BI, 2023):
Values joined by “and” are separate entries in the source; they are usually repeats but may differ in a detail not shown here. Identical values can stand only once. Blank lines part the entries; values can stand above or below the molecule they belong to.

Legend:
[1] = Surface tension and critical micelle concentration, Du Noüy ring method; assay type: physicochemical; conditions: aqueous, 25±0.5 °C; mean ± SD, n=3
In short: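 Aqueous solutions freshly made at twice the predicted solubility as starting concentration. Du Noüy platinum ring force tensiometer, 25±0.5 °C; ring fully immersed, then slowly lifted, and force at detachment converted to surface tension. Static-zone surface tension compared with deionized water. Triplicate measurements.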

[2] = Short-term stability of aqueous solutions; assay type: physicochemical; conditions: aqueous solutions at −20, 4, 25 and 37 °C, compared with fresh samples
In short: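 Test peptide aqueous solutions at set concentrations, held at −20, 4, 25 and 37 °C for 72 h. Then quantified by ESI triple-quad MS in flow-injection mode (direct infusion from autosampler). Expressed relative to fresh samples of the same initial concentration.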

[3] = Ex-vivo skin permeation, Franz diffusion cells; assay type: in vitro ADME, Sprague-Dawley rats; conditions: for Residual drug in the donor phase / Flux / Permeated drug through the skin: rat skin, mean ± SD, n=3; for Residual drug in the donor phase: after 48h; for Flux / Permeated drug through the skin: saturated solution donor; for Flux: 37 °C; for Flux / Unrecovered/ trapped drug: 48h; for Permeated drug through the skin: over 48h; for Unrecovered/ trapped drug: total applied minus permeated and donor-recovered amounts
In short: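 Full-thickness abdominal skin from ~8-week male Sprague-Dawley rats (220-250 g), taken after isoflurane anaesthesia, mounted in upright Franz cells (2.0 cm2). Donor: peptide at saturated solubility, set from predicted logS. Receptor: 5 mL 10% (v/v) hydroethanolic solution, 37±0.5 °C, 300 rpm, 48 h. 1 mL sampled at 1-48 h with replacement, stored -20 °C, quantified by ESI-MS flow injection. Flux from permeated amount versus time.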

[4] = equilibrium zone, water; cited from earlier work
[5] = cited from earlier work
[6] = cited from earlier work; remark: listed apart in the source

Molecule: CCCCCCCCCCCC(=O)N[C@@H](CCCCN)C(=O)N[C@H](C(=O)O)[C@@H](C)O [Compound C12-KT]
CMC [1]: 15.31 ± 0.05 mg/L
stability range in the aqueous medium after 72 hours [2]: 96.2-101.8%
Residual drug in the donor phase [3]: 21.49±7.454%
Flux [3]: 0.016±0.006 µg/cm^2 /h
Permeated drug through the skin [3]: 0.5% and 0.499±0.070%
Unrecovered/ trapped drug [3]: ≈78%

Molecule: lysine-threonine-threonine-lysine-serine [KTTKS]
experimental surface tension [4]: 69.00±2.7 mN/m
logP [5]: -3.54

Molecule: Pal-KTTKS
experimental surface tension [4]: 50.3±0.40 mN/m
logP [5]: 3.72
accumulation in the epidermis [6]: 48%

Molecule: CCCCCCCCCCCCCCCC(=O)N[C@@H](CCCCN)C(=O)N[C@H](C(=O)O)[C@@H](C)O [Compound C16-KT, reference compound]
CMC [1]: 1.89 ± 0.44 mg/L
stability range in the aqueous medium after 72 hours [2]: 93.2-104.2%
Residual drug in the donor phase [3]: 4.197±1.308%
Flux [3]: 0.001±0.000 µg/cm^2 /h
Permeated drug through the skin [3]: 2.6% and 2.628±0.368%
Unrecovered/ trapped drug [3]: ≈93%

Second part, the molecule after the results:

CMC [1]: 194.95 ± 0.05 mg/L
stability range in the aqueous medium after 72 hours [2]: 98.9-101.6%
Residual drug in the donor phase [3]: 21.29±3.851%
Flux [3]: 1.084±0.085 µg/cm^2 /h
Permeated drug through the skin [3]: 33.2% and 33.24±9.562%
Unrecovered/ trapped drug [3]: ≈ 34%
Molecule: CCCCCCCC(=O)N[C@@H](CCCCN)C(=O)N[C@H](C(=O)O)[C@@H](C)O [Compound C8-KT]

CMC [1]: 42.24 ± 0.06 mg/L
stability range in the aqueous medium after 72 hours [2]: 96.6-103.7%
Residual drug in the donor phase [3]: 55.23±3.377%
Flux [3]: 0.032±0.009 µg/cm^2 /h
Permeated drug through the skin [3]: 2.3% and 2.314±1.087%
Unrecovered/ trapped drug [3]: ≈42%
Molecule: CCCCCCCCCC(=O)N[C@@H](CCCCN)C(=O)N[C@H](C(=O)O)[C@@H](C)O [Compound C10-KT]

stability range in the aqueous medium after 72 hours [2]: 99.7-100.3%
Residual drug in the donor phase [3]: 97.7% and 97.73±1.688%
Flux [3]: 0.003±0.000 µg/cm^2 /h
Permeated drug through the skin [3]: 0.004% and 0.004±0.001%
Molecule: C[C@@H](O)[C@H](NC(=O)[C@@H](N)CCCCN)C(=O)O [KT, lysine-threonine, reference compound]
